Source: ChEMBL document CHEMBL4765342, “Substituted benzothiophene and benzofuran derivatives as a novel class of bone morphogenetic Protein-2 upregulators: Synthesis, anti-osteoporosis efficacies in ovariectomized rats and a zebrafish model, and ADME properties” (Eur J Med Chem, 2020)

Experiments:
[1] = Toxicity in BALB/c mouse assessed as muscle spasm at 50 to 100 mg/kg, ig administered for 14 days; format: organism-based; details: in vivo, po, 336 h, dose 50-100 mg/kg, time 14 day
Outline: (§1)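 BALB/c mice, 10 per group, gavaged daily for 14 days at 50 or 100 mg/kg; blank control group included. Hair, behaviour and neurological signs (fremitus, convulsion, spasm, gait disturbance) were observed. At day 14, mice were weighed and given routine blood tests and serum biochemistry (ALT, AST, urea, creatinine; n = 10). Liver and kidney were examined on paraffin-embedded histology sections.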

[2] = Toxicity in BALB/c mouse assessed as convulsion at 50 to 100 mg/kg, ig administered for 14 days; format: organism-based; details: in vivo, po, 336 h, dose 50-100 mg/kg, time 14 day; outline: as §1
[3] = Toxicity in BALB/c mouse assessed as fremitus at 50 to 100 mg/kg, ig administered for 14 days; format: organism-based; details: in vivo, po, 336 h, dose 50-100 mg/kg, time 14 day; outline: as §1
[4] = Toxicity in BALB/c mouse assessed as effect on hair at 50 to 100 mg/kg, ig administered for 14 days; format: organism-based; details: in vivo, po, 336 h, dose 50-100 mg/kg, time 14 day; outline: as §1
[5] = Oral bioavailability in Sprague-Dawley rat at 10 mg/kg by LC-MS/MS analysis; format: ADME, organism-based; details: in vivo
Outline: (§2)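 SD rats dosed iv or intragastrically. Plasma (50 µL) was mixed with diclofenac internal standard (50 ng/mL, 300 µL), vortexed, centrifuged at 4 °C, and the supernatant analysed by LC/MS/MS against spiked standard and QC curves. Noncompartmental parameters calculated; mean ± SD, n = 3 (bioavailability excepted).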

[6] = AUC (0 to infinity) in Sprague-Dawley rat at 10 mg/kg, po by LC-MS/MS analysis; format: ADME, organism-based; set-up: route oral, time infinity, dose 10 mg/kg; details: in vivo
Outline: (§3)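 The acid metabolite of the parent ester was dosed directly to Sprague-Dawley rats, iv or intragastrically (n=3). Plasma (50 µL) was spiked with 5 µL DMSO, extracted with 300 µL acetonitrile containing 50 ng/mL diclofenac internal standard, then vortexed and centrifuged at 4 °C. Supernatant was quantified by LC/MS/MS against plasma calibration standards and QCs. AUC came from noncompartmental analysis.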

[7] = Cmax in Sprague-Dawley rat at 10 mg/kg, po by LC-MS/MS analysis; format: ADME, organism-based; set-up: route oral, dose 10 mg/kg; details: in vivo; outline: as §2
[8] = Half life in Sprague-Dawley rat at 10 mg/kg, po by LC-MS/MS analysis; format: ADME, organism-based; details: in vivo; outline: as §2
[9] = Tmax in Sprague-Dawley rat at 10 mg/kg, po by LC-MS/MS analysis; format: ADME, organism-based; details: in vivo; outline: as §2
[10] = MRT in Sprague-Dawley rat at 2 mg/kg, iv by LC-MS/MS analysis; format: ADME, organism-based; details: in vivo; outline: as §2
[11] = AUC (0 to t) in Sprague-Dawley rat at 2 mg/kg, iv by LC-MS/MS analysis; format: ADME, organism-based; set-up: dose 2 mg/kg; details: in vivo; outline: as §3
[12] = AUC (0 to infinity) in Sprague-Dawley rat at 2 mg/kg, iv by LC-MS/MS analysis; format: ADME, organism-based; set-up: route intravenous, time infinity, dose 2 mg/kg; details: in vivo; outline: as §3
[13] = Initial concentration in Sprague-Dawley rat at 2 mg/kg, iv by LC-MS/MS analysis; format: ADME, organism-based; details: in vivo; outline: as §2
[14] = Half life in Sprague-Dawley rat at 2 mg/kg, iv by LC-MS/MS analysis; format: ADME, organism-based; details: in vivo; outline: as §2
[15] = Toxicity in Kunming mouse assessed as organism death administered orally for 3 days and observed for 17 days starting from drug administration; details: in vivo, po, 408 h, time 17 day
[16] = Apparent permeability across apical to basolateral side in human Caco-2 cells at 10 uM incubated for 2 hrs LC-MS/MS analysis; format: ADME, cell-based; details: Caco-2
Outline: (§4)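 Caco-2 monolayers, apical to basolateral direction. Plates preincubated 30 min at 37 °C, then exposed to 10 µM compound for 2 h at 37 °C without shaking. Donor and receiver samples were quenched, centrifuged and measured by LC/MS/MS, in duplicate. Papp calculated from receiver concentration, area and time. Monolayer integrity checked by TEER and by Lucifer yellow leakage (30 min, 37 °C, ex 485/em 530 nm).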

[17] = Permeability across apical to basolateral side in human Caco-2 cells assessed as transepithelial electrical resistance at 10 uM incubated for 2 hrs LC-MS/MS analysis; format: ADME, cell-based; details: caco-2, 2 h; outline: as §4
[18] = target: Cytochrome P450 2D6 (Homo sapiens, UniProt P10635); assay: Inhibition of CYP2D6 in human liver microsomes using dextromethorphan as substrate incubated for 5 mins followed by NADPH addition and measured after 20 mins by LC-MS/MS analysis
Sequence of Cytochrome P450 2D6 (P10635 whole entry): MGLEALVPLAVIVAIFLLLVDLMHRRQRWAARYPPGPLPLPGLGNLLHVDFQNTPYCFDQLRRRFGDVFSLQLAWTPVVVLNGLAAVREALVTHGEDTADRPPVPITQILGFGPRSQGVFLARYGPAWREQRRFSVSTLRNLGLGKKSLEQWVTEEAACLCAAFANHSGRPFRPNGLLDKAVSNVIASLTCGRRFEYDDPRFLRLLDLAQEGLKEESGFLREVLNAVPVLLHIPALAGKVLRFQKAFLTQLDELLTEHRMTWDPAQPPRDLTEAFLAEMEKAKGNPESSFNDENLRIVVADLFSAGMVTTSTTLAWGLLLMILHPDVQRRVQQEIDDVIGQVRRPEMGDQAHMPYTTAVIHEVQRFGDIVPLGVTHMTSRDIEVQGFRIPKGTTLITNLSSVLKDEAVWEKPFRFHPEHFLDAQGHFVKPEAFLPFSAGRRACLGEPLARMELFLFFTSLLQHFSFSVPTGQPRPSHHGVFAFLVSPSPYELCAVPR

[19] = target: Cytochrome P450 2C9 (Homo sapiens, UniProt P11712); assay: Inhibition of CYP2C9 in human liver microsomes using diclofenac as substrate incubated for 5 mins followed by NADPH addition and measured after 20 mins by LC-MS/MS analysis; format: ADME
Sequence of Cytochrome P450 2C9 (P11712 whole entry): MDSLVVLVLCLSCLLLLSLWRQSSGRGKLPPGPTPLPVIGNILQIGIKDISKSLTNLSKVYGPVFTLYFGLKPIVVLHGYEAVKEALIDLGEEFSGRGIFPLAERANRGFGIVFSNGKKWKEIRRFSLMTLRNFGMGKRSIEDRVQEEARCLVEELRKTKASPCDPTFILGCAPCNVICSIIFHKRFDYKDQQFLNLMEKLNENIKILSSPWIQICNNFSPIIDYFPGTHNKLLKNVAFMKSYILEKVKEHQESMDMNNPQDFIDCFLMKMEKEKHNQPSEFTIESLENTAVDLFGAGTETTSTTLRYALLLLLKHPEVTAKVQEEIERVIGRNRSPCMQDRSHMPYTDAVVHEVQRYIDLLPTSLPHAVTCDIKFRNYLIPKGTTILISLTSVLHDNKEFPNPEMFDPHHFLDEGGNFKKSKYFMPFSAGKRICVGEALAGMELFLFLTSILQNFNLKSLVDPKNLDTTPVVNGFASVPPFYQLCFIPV

[20] = target: Cytochrome P450 2C19 (Homo sapiens, UniProt P33261); assay: Inhibition of CYP2C19 in human liver microsomes using omeprazole as substrate incubated for 5 mins followed by NADPH addition and measured after 20 mins by LC-MS/MS analysis; format: ADME
Sequence of Cytochrome P450 2C19 (P33261 whole entry, canonical isoform): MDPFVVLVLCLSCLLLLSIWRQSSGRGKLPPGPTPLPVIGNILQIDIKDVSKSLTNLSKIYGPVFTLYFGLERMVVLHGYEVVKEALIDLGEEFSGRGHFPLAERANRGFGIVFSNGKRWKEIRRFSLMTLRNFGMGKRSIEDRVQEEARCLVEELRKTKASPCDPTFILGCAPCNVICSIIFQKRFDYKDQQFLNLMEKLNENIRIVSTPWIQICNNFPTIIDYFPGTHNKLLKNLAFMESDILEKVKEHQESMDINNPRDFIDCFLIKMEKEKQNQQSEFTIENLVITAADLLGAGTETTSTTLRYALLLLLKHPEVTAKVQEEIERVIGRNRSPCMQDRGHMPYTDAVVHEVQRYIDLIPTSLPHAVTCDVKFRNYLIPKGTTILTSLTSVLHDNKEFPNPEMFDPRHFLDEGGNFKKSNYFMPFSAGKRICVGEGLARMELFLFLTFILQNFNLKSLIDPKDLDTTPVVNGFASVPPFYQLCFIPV
Outline: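 Human liver microsomes at 0.2 mg/mL mixed with probe substrates, preincubated 5 min at 37 °C. Reaction started with NADPH and run 20 min at 37 °C in a shaking bath. Quenched, held at -20 °C for 1 h, centrifuged, and the supernatant analysed by LC/MS/MS. Assay validated with specific inhibitors for each isoform.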

[21] = Toxicity in BALB/c mouse assessed as effect on behavioral change at 50 to 100 mg/kg, ig administered for 14 days; format: organism-based; details: in vivo, po, 336 h, dose 50-100 mg/kg, time 14 day; outline: as §1
[22] = Toxicity in BALB/c mouse assessed as hepatocyte nucleus mitosis at 50 to 100 mg/kg, ig administered for 14 days; format: organism-based; details: in vivo, po, 336 h, dose 50-100 mg/kg, time 14 day; outline: as §1
[23] = Toxicity in BALB/c mouse assessed as effect on liver megakaryocyte at 50 to 100 mg/kg, ig administered for 14 days; format: organism-based; details: in vivo, po, 336 h, dose 50-100 mg/kg, time 14 day; outline: as §1
[24] = Toxicity in BALB/c mouse assessed as inflammatory infiltration in liver at 50 to 100 mg/kg, ig administered for 14 days; format: organism-based; details: in vivo, po, 336 h, dose 50-100 mg/kg, time 14 day; outline: as §1
[25] = Toxicity in BALB/c mouse assessed as hepatocyte necrotic foci at 50 to 100 mg/kg, ig administered for 14 days; format: organism-based; details: in vivo, po, 336 h, dose 50-100 mg/kg, time 14 day; outline: as §1
[26] = Toxicity in BALB/c mouse assessed as necrosis in renal tubular epithelial cells at 50 to 100 mg/kg, ig administered for 14 days; format: organism-based; details: in vivo, po, 336 h, dose 50-100 mg/kg, time 14 day
Outline: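 BALB/c mice, 10 per group: untreated blank group plus low (50 mg/kg) and high (100 mg/kg) dose groups, intragastric once daily for 14 days. Hair, behaviour and neurological signs monitored throughout. At day 14 mice were weighed and dissected. Kidney and liver tissue was fixed in 3 mm pieces, dehydrated through graded alcohol, cleared in xylene, embedded in paraffin, sectioned and examined histopathologically.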

[27] = Hepatotoxicity in BALB/c mouse assessed as effect on serum ALT level at 50 to 100 mg/kg, ig administered for 14 days; format: toxicity, organism-based; details: in vivo, po, 336 h, dose 50-100 mg/kg, time 14 day; outline: as §1
[28] = Hepatotoxicity in BALB/c mouse assessed as effect on serum AST level at 50 to 100 mg/kg, ig administered for 14 days; format: toxicity, organism-based; details: in vivo, po, 336 h, dose 50-100 mg/kg, time 14 day; outline: as §1
[29] = Renal toxicity in BALB/c mouse assessed as effect on serum creatinine level at 50 to 100 mg/kg, ig administered for 14 days; format: organism-based; details: in vivo, po, 336 h, dose 50-100 mg/kg, time 14 day; outline: as §1
[30] = in vitro; details: human, liver microsomes
[31] = in vitro; details: human, liver microsomes; remark: listed apart in the source

## COc1ccc2cc(C(=O)NCCN(C)C)oc2c1.CS(=O)(=O)O
[1]
  Activity: Non-Toxic
[2]
  Activity: Non-Toxic
[3]
  Activity: Non-Toxic
[4]
  Activity: Non-Toxic
[5]
  bioavailability: 83.1%
[6]
  AUC(0-inf): 286 ng·h/mL
[7]
  Cmax: 54.2 ng/mL
[8]
  half-life: 4.53 h
[9]
  Tmax: 0.5 h
[10]
  MRT: 2.85 h
[11]
  AUC(0-t): 59.5 ng·h/mL
[12]
  AUC(0-inf): 69 ng·h/mL
[13]
  C0: 17.2 ng/mL
[14]
  half-life: 2.52 h
[15]
  LD50: > 500 mg/kg/day
[16]
  Papp A→B at 2 h, 10 µM: 9.34 ×10⁻⁶ cm/s
[17]
  Activity: 341 Ω·cm²
[18]
  IC50: 7.84 µM
[19]
  IC50: > 10 µM
[20]
  IC50: > 10 µM
[21]
  Activity: Non-Toxic
[22]
  Activity: Toxic
[23]
  Activity: Toxic
[24]
  Activity: Toxic
[25]
  Activity: Toxic
[26]
  Activity: Toxic
[27]
  Activity: Non-Toxic
[28]
  Activity: Non-Toxic
[29]
  Activity: Non-Toxic
[30]
  half-life at 0.5 h, 100 µM: 1.72 h
[31]
  microsomal CLint at 0.5 h, 100 µM: 6.73 µL/min/mg
